# In ChEMBL document CHEMBL4622914, “Development of a bioavailable boron-containing PI-103 Bioisostere, PI-103BE” (Bioorg Med Chem Lett, 2020):
# What was measured:
# [1] = Tmax in ovariectomized nu/nu mouse assessed (3-(4-morpholinopyrido [3',2':4,5] furo [3,2-d] pyrimidin-2-yl)phenyl)boronic acid at 10 mg/kg, ip measured upto 24 hrs by UHPLC-MS analysis; format: ADME, organism-based; details: in vivo
# [2] = AUC (0 to 24 hrs) in ovariectomized nu/nu mouse assessed 3-(4-morpholinopyrido [3',2':4,5] furo [3,2-d] pyrimidin-2-yl)phenol at 10 mg/kg, po measured upto 24 hrs by UHPLC-MS analysis; format: ADME, organism-based; set-up: dose 10 mg/kg, time < 24 hr, route oral; details: in vivo
# Procedure, shortened: (§1)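 Female ovariectomized Nu/Nu mice, 4–6 weeks old, n = 5 per group. Single 10 mg/kg oral gavage in 5% DMSO/40% PEG 400/55% saline. Orbital-sinus blood was taken at 0.5, 1, 3, 8 and 24 h, one sampling per group, into EDTA. Plasma was spun at 4 °C and stored at −80 °C. The prodrug's boronic acid metabolite and phenol were quantified by C18 UHPLC–TSQ MS/MS with an acetonitrile/water 0.05% formic acid gradient.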
# [3] = Stability of compound in cell culture medium assessed as compound hydrolysis measured after 1 hr; format: physicochemical
# [4] = Drug concentration in ovariectomized nu/nu mouse plasma assessed (3-(4-morpholinopyrido [3',2':4,5] furo [3,2-d] pyrimidin-2-yl)phenyl)boronic acid at 10 mg/kg, po measured after 1 hr by UHPLC-MS analysis; format: ADME, organism-based; details: in vivo; procedure, shortened: as §1
# [5] = Drug concentration in ovariectomized nu/nu mouse plasma assessed (3-(4-morpholinopyrido [3',2':4,5] furo [3,2-d] pyrimidin-2-yl)phenyl)boronic acid at 10 mg/kg, po measured after 3 hrs by UHPLC-MS analysis; format: ADME, organism-based; details: in vivo; procedure, shortened: as §1
# [6] = Cmax in ovariectomized nu/nu mouse assessed (3-(4-morpholinopyrido [3',2':4,5] furo [3,2-d] pyrimidin-2-yl)phenyl)boronic acid at 10 mg/kg, ip measured upto 24 hrs by UHPLC-MS analysis; format: ADME, organism-based; set-up: dose 10 mg/kg, route intraperitoneal; details: in vivo
# [7] = Half life in ovariectomized nu/nu mouse assessed 3-(4-morpholinopyrido [3',2':4,5] furo [3,2-d] pyrimidin-2-yl)phenol at 10 mg/kg, ip measured upto 24 hrs by UHPLC-MS analysis; format: ADME, organism-based; details: in vivo
# [8] = Stability of compound in cell culture medium assessed as compound hydrolysis measured after 24 hrs; format: physicochemical
# [9] = Drug concentration in ovariectomized nu/nu mouse plasma assessed (3-(4-morpholinopyrido [3',2':4,5] furo [3,2-d] pyrimidin-2-yl)phenyl)boronic acid at 10 mg/kg, po measured after 0.5 hrs by UHPLC-MS analysis; format: ADME, organism-based; details: in vivo; procedure, shortened: as §1
# [10] = Drug concentration in ovariectomized nu/nu mouse plasma assessed (3-(4-morpholinopyrido [3',2':4,5] furo [3,2-d] pyrimidin-2-yl)phenyl)boronic acid at 10 mg/kg, ip measured after 8 hrs by UHPLC-MS analysis; format: ADME, organism-based; details: in vivo
# [11] = Drug concentration in ovariectomized nu/nu mouse plasma assessed 3-(4-morpholinopyrido [3',2':4,5] furo [3,2-d] pyrimidin-2-yl)phenol at 10 mg/kg, po measured after 3 hrs by UHPLC-MS analysis; format: ADME, organism-based; details: in vivo; procedure, shortened: as §1
# CWR22R = assay: Antiproliferative activity against human 22Rv1 cells assessed as reduction in cell viability incubated for 4 days by coulter counter method; format: functional, cell-based; details: 22Rv1, 96 h
# Procedure, shortened: (§2)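 Cancer cells were seeded at 50,000 per well in DMEM with 5% FBS. They were exposed to six compound doses for 4 days, with DMSO as vehicle control and a reference inhibitor as positive control. Cells were counted by Coulter counter. Survival ratio is treated cell number over vehicle cell number. IC50 was taken from dose–response curves. Triplicate experiments.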
# [12] = Drug concentration in ovariectomized nu/nu mouse plasma assessed 3-(4-morpholinopyrido [3',2':4,5] furo [3,2-d] pyrimidin-2-yl)phenol at 10 mg/kg, ip measured after 0.5 hrs by UHPLC-MS analysis; format: ADME, organism-based; details: in vivo
# [13] = Cmax in ovariectomized nu/nu mouse assessed 3-(4-morpholinopyrido [3',2':4,5] furo [3,2-d] pyrimidin-2-yl)phenol at 10 mg/kg, ip measured upto 24 hrs by UHPLC-MS analysis; format: ADME, organism-based; set-up: dose 10 mg/kg, route intraperitoneal; details: in vivo
# [14] = Drug concentration in ovariectomized nu/nu mouse plasma assessed (3-(4-morpholinopyrido [3',2':4,5] furo [3,2-d] pyrimidin-2-yl)phenyl)boronic acid at 10 mg/kg, ip measured after 3 hrs by UHPLC-MS analysis; format: ADME, organism-based; details: in vivo
# PC-3 = assay: Antiproliferative activity against human PC3 cells assessed as reduction in cell viability incubated for 4 days by coulter counter method; format: functional, cell-based; details: PC-3, 96 h
# Procedure, shortened: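 Cells seeded at 50,000 per well in DMEM with 5% FBS, exposed to six concentrations of compound for 4 days; DMSO as vehicle control. Cell numbers counted on a Coulter counter; survival ratio = treated/vehicle cell count. IC50 taken from dose-response curves. Triplicate experiments, mean ± SD.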
# [15] = Stability of compound in cell culture medium assessed as compound hydrolysis measured after 3 hrs; format: physicochemical
# [16] = Tmax in ovariectomized nu/nu mouse assessed (3-(4-morpholinopyrido [3',2':4,5] furo [3,2-d] pyrimidin-2-yl)phenyl)boronic acid at 10 mg/kg, po measured upto 24 hrs by UHPLC-MS analysis; format: ADME, organism-based; details: in vivo; procedure, shortened: as §1
# [17] = Drug concentration in ovariectomized nu/nu mouse plasma assessed 3-(4-morpholinopyrido [3',2':4,5] furo [3,2-d] pyrimidin-2-yl)phenol at 10 mg/kg, ip measured after 3 hrs by UHPLC-MS analysis; format: ADME, organism-based; details: in vivo
# [18] = Cmax in ovariectomized nu/nu mouse assessed 3-(4-morpholinopyrido [3',2':4,5] furo [3,2-d] pyrimidin-2-yl)phenol at 10 mg/kg, po measured upto 24 hrs by UHPLC-MS analysis; format: ADME, organism-based; set-up: dose 10 mg/kg, route oral; details: in vivo; procedure, shortened: as §1
# [19] = Drug concentration in ovariectomized nu/nu mouse plasma assessed (3-(4-morpholinopyrido [3',2':4,5] furo [3,2-d] pyrimidin-2-yl)phenyl)boronic acid at 10 mg/kg, ip measured after 1 hr by UHPLC-MS analysis; format: ADME, organism-based; details: in vivo
# [20] = Drug concentration in ovariectomized nu/nu mouse plasma assessed 3-(4-morpholinopyrido [3',2':4,5] furo [3,2-d] pyrimidin-2-yl)phenol at 10 mg/kg, po measured after 1 hr by UHPLC-MS analysis; format: ADME, organism-based; details: in vivo; procedure, shortened: as §1
# [21] = Drug concentration in ovariectomized nu/nu mouse plasma assessed (3-(4-morpholinopyrido [3',2':4,5] furo [3,2-d] pyrimidin-2-yl)phenyl)boronic acid at 10 mg/kg, po measured after 8 hrs by UHPLC-MS analysis; format: ADME, organism-based; details: in vivo; procedure, shortened: as §1
# [22] = Stability of compound in cell culture medium assessed as compound hydrolysis measured after 0.5 hrs; format: physicochemical
# [23] = Half life in ovariectomized nu/nu mouse assessed (3-(4-morpholinopyrido [3',2':4,5] furo [3,2-d] pyrimidin-2-yl)phenyl)boronic acid at 10 mg/kg, po measured upto 24 hrs by UHPLC-MS analysis; format: ADME, organism-based; details: in vivo; procedure, shortened: as §1
# A549 = assay: Antiproliferative activity against human A549 cells assessed as reduction in cell viability incubated for 4 days by coulter counter method; format: functional, cell-based; details: A549, 96 h; procedure, shortened: as §2
# [24] = Drug concentration in ovariectomized nu/nu mouse plasma assessed 3-(4-morpholinopyrido [3',2':4,5] furo [3,2-d] pyrimidin-2-yl)phenol at 10 mg/kg, ip measured after 8 hrs by UHPLC-MS analysis; format: ADME, organism-based; details: in vivo
compound,measurement,setting,value
CC1(C)OB(c2cccc(-c3nc(N4CCOCC4)c4oc5ncccc5c4n3)c2)OC1(C)C,Tmax,[1],1 h
same,AUC,[2],88.2 ng·h/mL
same,Drug degradation,[3],0.01 µM
same,Cp,[4],709.2 ng/mL
same,Cp,[5],516.2 ng/mL
same,Cmax,[6],44.5 ng/mL
same,t1/2,[7],12.4 h
same,Drug degradation,[8],0 µM
same,Cp,[9],402.8 ng/mL
same,Cp,[10],17.2 ng/mL
same,Cp,[11],6.5 ng/mL
same,IC50,CWR22R,660 nM
same,Cp,[12],14.9 ng/mL
same,Cmax,[13],14.9 ng/mL
same,Cp,[14],28 ng/mL
same,IC50,PC-3,720 nM
same,Drug degradation,[15],0 µM
same,Tmax,[16],1 h
same,Cp,[17],1.3 ng/mL
same,Cmax,[18],8.2 ng/mL
same,Cp,[19],44.5 ng/mL
same,Cp,[20],8.2 ng/mL
same,Cp,[21],354.2 ng/mL
same,Drug degradation,[22],0.04 µM
same,t1/2,[23],9.2 h
same,IC50,A549,570 nM
same,Cp,[24],1 ng/mL
